# Experimental data from different studies.
# Each line is one published result; the experiments were not run side by side.
# OPRD1: Delta-type opioid receptor (OPRD1, Homo sapiens, UniProt P41143)
# gag-pol reverse transcriptase: Gag-Pol polyprotein, reverse transcriptase (gag-pol, Human immunodeficiency virus 1, UniProt P03366)
# gyrA: DNA gyrase subunit A (gyrA, Escherichia coli K-12, UniProt P0AES4)
Structure (SMILES),target,effect on,mode,method,quantity,value
CCCCC(=O)[C@@]12C[C@@H]1[C@@H](n1ccc3c(NC)nc(C#Cc4ccc(Cl)s4)nc31)[C@H](O)[C@@H]2O,OPRD1,ligand displacement,,radioligand,Ki,> 10 µM
Cc1cc(C)cc(S(=O)(=O)c2c(C(=O)NCCCCNS(=O)(=O)c3ccc(C#N)cc3)[nH]c3ccc(Cl)cc23)c1,gag-pol reverse transcriptase,enzyme activity,inhibitor,ELISA,IC50,0.12 µM
O[C@@H]1[C@H](O)[C@@H]2C[C@@H]2[C@H]1n1cnc2c(NCC(c3ccccc3)c3ccccc3)nc(C#Cc3ccccc3)nc21,OPRD1,ligand displacement,,radioligand,Ki,> 10 µM
CC1=C(/C=C/C2=CCC[C@]3(C)[C@@H]([C@H](C)CCCC(C)(C)O)CC[C@@H]23)C[C@@H](O)CC1,"Oxysterols receptor LXR-alpha (NR1H3, Homo sapiens, UniProt Q13133)",coactivator recruitment,agonist,TR-FRET,EC50,0.01 to 0.1 µM
Cc1cc(C)cc(S(=O)(=O)c2c(C(=O)NCCCCNS(=O)(=O)c3ccc(F)cc3)[nH]c3ccc(Cl)cc23)c1,gag-pol reverse transcriptase,enzyme activity,inhibitor,ELISA,IC50,0.15 µM
Cc1cc(C#N)ccc1C(=O)Nc1ccc(C(=O)N[C@@H](CC(N)=O)C(=O)Nc2ccc(C(=O)Nc3ccc(C(=O)Nc4ccc(C(=O)O)cc4)c(O)c3OC(C)C)cc2)cc1,gyrA,enzyme activity,inhibitor,,IC50,1.7 µM
Cc1cc(C)cc(S(=O)(=O)c2c(C(=O)NCCCNS(=O)(=O)c3ccc([N+](=O)[O-])cc3)[nH]c3ccc(Cl)cc23)c1,gag-pol reverse transcriptase,enzyme activity,inhibitor,ELISA,IC50,0.12 µM
CC(C)Oc1c(-n2cc(-c3ccc(NC(=O)C(CC(N)=O)NC(=O)c4ccc(NC(=O)c5ccc(C#N)cc5)cc4)cc3)nn2)ccc(C(=O)Nc2ccc(C(=O)O)cc2)c1O (centres unmarked),gyrA,enzyme activity,inhibitor,,IC50,1.5 µM
Cc1ccc(S(=O)(=O)NCCCCNC(=O)c2[nH]c3ccc(Cl)cc3c2S(=O)(=O)c2cc(C)cc(C)c2)cc1,gag-pol reverse transcriptase,enzyme activity,inhibitor,ELISA,IC50,0.14 µM
CC(C)COc1c(NC(=O)c2ccc(NC(=O)[C@H](CC(N)=O)NC(=O)c3ccc(NC(=O)c4ccc([N+](=O)[O-])cc4)cc3)cc2)ccc(C(=O)Nc2ccc(C(=O)O)cc2)c1O,gyrA,enzyme activity,inhibitor,,IC50,0.9 µM
N#Cc1ccc(COc2cccc(C3CCN(Cc4nc5ccc(C(=O)O)cc5n4C[C@@H]4CCO4)CC3)n2)c(F)c1,"Gastric inhibitory polypeptide receptor (GIPR, Homo sapiens, UniProt P48546)",cAMP,agonist,,EC50,> 10 µM
CNc1nc(C#Cc2ccc(Br)s2)nc2c1ncn2[C@H]1[C@H](O)[C@H](O)[C@]2(C(=O)OC)C[C@H]12,OPRD1,ligand displacement,,radioligand,Ki,> 10 µM
CCn1c(-c2nc3ccc(C(=O)N4CCCC(N)C4)cc3n2C)cc2ccccc21 (centres unmarked),"5-hydroxytryptamine receptor 3A (HTR3A, Homo sapiens, UniProt P46098)",calcium signal,agonist,,EC50,> 50.1 µM
CC(C)Oc1c(NC(=O)c2ccc(NC(=O)[C@H](CC(N)=O)NC(=O)c3ccc(NC(=O)c4ccc([N+](=O)[O-])c(OC(C)C)c4O)cc3)cc2)ccc(C(=O)Nc2ccc(C(=O)O)cc2)c1O,gyrA,enzyme activity,inhibitor,,IC50,> 50 µM
Cc1cc(C)cc(S(=O)(=O)c2c(C(=O)NCCCCCNS(=O)(=O)c3ccc([N+](=O)[O-])cc3)[nH]c3ccc(Cl)cc23)c1,gag-pol reverse transcriptase,enzyme activity,inhibitor,ELISA,IC50,0.16 µM
N#Cc1ccc(Nc2nc(N)cc(Oc3c(F)cc(-c4ccccc4)cc3F)n2)cc1,gag-pol reverse transcriptase,enzyme activity,inhibitor,,IC50,0.07 µM
CNC(=O)[C@@]12C[C@@H]1[C@@H](n1cnc3c(NCCCO)nc(C#Cc4ccc(Cl)s4)nc31)[C@H](O)[C@@H]2O,OPRD1,ligand displacement,,radioligand,Ki,> 10 µM
